Assay results: ChEMBL document CHEMBL4334552, “Discovery of BMS-986260, a Potent, Selective, and Orally Bioavailable TGFβR1 Inhibitor as an Immuno-oncology Agent” (ACS Med Chem Lett, 2020)
≈ marks a conversion by molar mass, not a printed value. Calls of active or inactive are those of the source. No cut-off for these calls is given here.

Legend:
[1] = Cardiovascular toxicity in rat assessed as valvulo-pathy at 1 mg/kg, po for 10 days; assay type: organism-based; conditions: in vivo, 240 h
How it was run: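 Exploratory toxicology studies of 10 days with daily oral dosing in rats and dogs. Cardiovascular findings, including valvulopathy and aortic pathology, were assessed.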

[2] = Protein binding in human serum assessed as unbound fraction; assay type: ADME, cell-free
[3] = Tmax in Beagle dog at 5 mg/kg, po; assay type: ADME, organism-based, Canis lupus familiaris; conditions: in vivo
How it was run: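 Male Beagle dogs (n = 2) were pretreated with pentagastrin and dosed iv at 1 mg/kg and po at 5 mg/kg. The oral vehicle was 5% ethanol, 45% PEG400 and 50% 25 mM acetate buffer pH 4.0. The iv vehicle was 5:45:50 EtOH/PEG400/saline at 1 mL/kg.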

[4] = Volume of distribution at steady state in Sprague Dawley rat at 5 mg/kg, iv; assay type: ADME, organism-based; conditions: in vivo, read-out: Vdss
How it was run: (§1)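 Male Sprague–Dawley rats (n = 3) received a PEG400 solution iv at 5 mg/kg and po at 10 mg/kg.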

[5] = Oral bioavailability in Balb/C mouse at 10 mg/kg; assay type: ADME, organism-based; conditions: in vivo
How it was run: (§2)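 Male Balb/C mice (n = 3) dosed iv at 5 mg/kg and po at 10 mg/kg. Vehicle was 70% 25 mM acetate buffer pH 4.0, 5% ethanol and 25% PEG 400.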

[6] = Half life in dog liver microsomes in presence of UGT/UDPGA; assay type: ADME, Canis lupus familiaris, Microsome
TGF-beta receptor type-1 [7] = target: T1, TGF-beta receptor type-1 (Homo sapiens, UniProt P36897); experiment: Inhibition of TGFbetaR1 in TGFbeta-stimulated human T cells assessed as reduction in SMAD3 phosphorylation preincubated for 1 hr followed by TGFbeta-stimulation for 90 mins by Alphalisa assay
T1 sequence (P36897 whole entry): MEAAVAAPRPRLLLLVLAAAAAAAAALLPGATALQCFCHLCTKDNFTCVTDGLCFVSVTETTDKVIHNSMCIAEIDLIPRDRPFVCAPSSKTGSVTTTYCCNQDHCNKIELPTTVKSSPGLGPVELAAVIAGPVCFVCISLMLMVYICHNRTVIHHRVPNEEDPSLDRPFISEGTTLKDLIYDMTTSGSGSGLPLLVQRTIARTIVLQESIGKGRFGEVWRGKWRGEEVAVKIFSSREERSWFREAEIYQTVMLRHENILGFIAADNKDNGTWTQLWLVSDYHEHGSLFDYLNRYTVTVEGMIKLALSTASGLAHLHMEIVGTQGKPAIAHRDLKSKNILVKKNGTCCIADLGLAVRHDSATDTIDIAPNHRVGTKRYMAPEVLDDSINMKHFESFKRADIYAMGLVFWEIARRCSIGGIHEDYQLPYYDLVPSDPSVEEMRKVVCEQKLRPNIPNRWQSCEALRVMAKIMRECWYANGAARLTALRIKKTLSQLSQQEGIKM

[8] = Clearance in Beagle dog at 1 mg/kg, iv; assay type: ADME, organism-based, Canis lupus familiaris; conditions: in vivo
How it was run: (§3)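 Male Beagle dogs, n = 2, pretreated with pentagastrin. The po dose of 5 mg/kg was in 5% ethanol, 45% PEG400 and 50% 25 mM acetate buffer pH 4.0. The iv dose of 1 mg/kg was in 5:45:50 EtOH/PEG400/saline at 1 mL/kg.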

[9] = Cmax in Beagle dog at 5 mg/kg, po; assay type: ADME, organism-based, Canis lupus familiaris; parameters: dose 5 mg/kg, route oral; conditions: in vivo; how it was run: as §3
Cytochrome P450 2D6 = Cytochrome P450 2D6 (Homo sapiens, UniProt P10635); experiment: Inhibition of recombinant CYP2D6 (unknown origin); assay type: ADME
[10] = Volume of distribution at steady state in Balb/C mouse at 5 mg/kg, iv; assay type: ADME, organism-based; conditions: in vivo, read-out: Vdss; how it was run: as §2
[11] = MRT in Sprague Dawley rat at 5 mg/kg, iv; assay type: ADME, organism-based; conditions: in vivo; how it was run: as §1
[12] = Half life in mouse hepatocytes; assay type: ADME, cell-based, Hepatocyte
[13] = Aqueous solubility of the compound at pH 6.5; assay type: physicochemical; conditions: aqueous solution, read-out: solubility
[14] = Cmax in Balb/C mouse at 10 mg/kg, po; assay type: ADME, organism-based; parameters: dose 10 mg/kg, route oral; conditions: in vivo
How it was run: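 Male Balb/C mice, n = 3, dosed at 5 mg/kg iv or 10 mg/kg po. The vehicle was 70% 25 mM acetate buffer pH 4.0, 5% ethanol and 25% PEG 400.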

[15] = target: Voltage-gated inwardly rectifying potassium channel KCNH2 (Homo sapiens, UniProt Q12809); experiment: Inhibition of human ERG by electrophysiology analysis
[16] = Cardiovascular toxicity in dog at 5 mg/kg, po dosed every 3 days on and 4 days off treatment regime for 1 month; assay type: organism-based, Canis lupus familiaris; conditions: in vivo
TGF-beta receptor type-1 [17] = target: T1, TGF-beta receptor type-1; experiment: Inhibition of TGFbetaR1 in anti-CD3/anti-CD28/IL-2/TGFbeta -stimulated human Treg cells assessed as downregulation of FOXP3 expression incubated for 5 days by flow cytometry analysis
Cytochrome P450 3A4 = Cytochrome P450 3A4 (Homo sapiens, UniProt P08684); experiment: Inhibition of recombinant CYP3A4 (unknown origin); assay type: ADME
TGF-beta receptor type-1 [18] = target: T1, TGF-beta receptor type-1; experiment: Inhibition of TGFBR1 in human biochemical assay assessed as apparent inhibition constant; conditions: read-out: Ki(app)
[19] = Half life in Beagle dog at 1 mg/kg, iv; assay type: ADME, organism-based, Canis lupus familiaris; conditions: in vivo
How it was run: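 Male Beagle dogs (n = 2) pretreated with pentagastrin were given 1 mg/kg iv in 5:45:50 EtOH/PEG400/saline at 1 mL/kg. A 5 mg/kg oral arm used 5% ethanol, 45% PEG400, 50% 25 mM acetate buffer pH 4.0. Half-life was from the iv arm.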

[20] = Intrinsic permeability in human Caco2 cells; assay type: ADME, cell-based; conditions: Caco-2
TGF-beta receptor type-1 [21] = target: T2, TGF-beta receptor type-1 (Mus musculus, UniProt Q64729); experiment: Inhibition of TGFBR1 in mouse biochemical assay assessed as apparent inhibition constant; conditions: read-out: Ki(app)
T2 sequence (Q64729 whole entry): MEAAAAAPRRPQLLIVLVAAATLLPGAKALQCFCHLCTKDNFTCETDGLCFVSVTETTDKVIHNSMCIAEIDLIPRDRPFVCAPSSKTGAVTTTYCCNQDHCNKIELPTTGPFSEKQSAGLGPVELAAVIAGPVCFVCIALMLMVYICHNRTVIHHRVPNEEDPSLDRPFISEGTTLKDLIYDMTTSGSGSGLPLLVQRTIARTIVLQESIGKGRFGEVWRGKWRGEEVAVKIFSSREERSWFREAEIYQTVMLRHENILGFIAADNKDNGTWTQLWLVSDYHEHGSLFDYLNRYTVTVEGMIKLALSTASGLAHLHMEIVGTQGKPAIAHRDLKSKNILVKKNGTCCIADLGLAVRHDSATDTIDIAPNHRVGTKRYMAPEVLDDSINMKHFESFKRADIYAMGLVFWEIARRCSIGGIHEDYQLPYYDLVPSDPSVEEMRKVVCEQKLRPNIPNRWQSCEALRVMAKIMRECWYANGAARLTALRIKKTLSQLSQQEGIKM

MC-38 = experiment: Induction of long-term antitumor memory response in compound-mediated tumor cured C57Bl/6 mouse allografted with mouse MC38 cells assessed as reduction in tumor growth following rechallenge with newly implanted mouse MC38 cells treated at 3.75 to 15 mg/kg, po qd for 28 days and cotreated with anti-PD1 at 10 mg/kg, ip every 4 days for 3 doses prior to MC38 cells rechallenge by digital caliper analysis; assay type: functional, organism-based
How it was run: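 Mice cured by oral dosing plus anti-PD-1 (10 mg/kg IP, every 4 days, three doses) were re-implanted with MC38 or LL2 cells. Tumor growth was compared with naive mice.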

Sequence of Voltage-gated inwardly rectifying potassium channel KCNH2 (Q12809 whole entry): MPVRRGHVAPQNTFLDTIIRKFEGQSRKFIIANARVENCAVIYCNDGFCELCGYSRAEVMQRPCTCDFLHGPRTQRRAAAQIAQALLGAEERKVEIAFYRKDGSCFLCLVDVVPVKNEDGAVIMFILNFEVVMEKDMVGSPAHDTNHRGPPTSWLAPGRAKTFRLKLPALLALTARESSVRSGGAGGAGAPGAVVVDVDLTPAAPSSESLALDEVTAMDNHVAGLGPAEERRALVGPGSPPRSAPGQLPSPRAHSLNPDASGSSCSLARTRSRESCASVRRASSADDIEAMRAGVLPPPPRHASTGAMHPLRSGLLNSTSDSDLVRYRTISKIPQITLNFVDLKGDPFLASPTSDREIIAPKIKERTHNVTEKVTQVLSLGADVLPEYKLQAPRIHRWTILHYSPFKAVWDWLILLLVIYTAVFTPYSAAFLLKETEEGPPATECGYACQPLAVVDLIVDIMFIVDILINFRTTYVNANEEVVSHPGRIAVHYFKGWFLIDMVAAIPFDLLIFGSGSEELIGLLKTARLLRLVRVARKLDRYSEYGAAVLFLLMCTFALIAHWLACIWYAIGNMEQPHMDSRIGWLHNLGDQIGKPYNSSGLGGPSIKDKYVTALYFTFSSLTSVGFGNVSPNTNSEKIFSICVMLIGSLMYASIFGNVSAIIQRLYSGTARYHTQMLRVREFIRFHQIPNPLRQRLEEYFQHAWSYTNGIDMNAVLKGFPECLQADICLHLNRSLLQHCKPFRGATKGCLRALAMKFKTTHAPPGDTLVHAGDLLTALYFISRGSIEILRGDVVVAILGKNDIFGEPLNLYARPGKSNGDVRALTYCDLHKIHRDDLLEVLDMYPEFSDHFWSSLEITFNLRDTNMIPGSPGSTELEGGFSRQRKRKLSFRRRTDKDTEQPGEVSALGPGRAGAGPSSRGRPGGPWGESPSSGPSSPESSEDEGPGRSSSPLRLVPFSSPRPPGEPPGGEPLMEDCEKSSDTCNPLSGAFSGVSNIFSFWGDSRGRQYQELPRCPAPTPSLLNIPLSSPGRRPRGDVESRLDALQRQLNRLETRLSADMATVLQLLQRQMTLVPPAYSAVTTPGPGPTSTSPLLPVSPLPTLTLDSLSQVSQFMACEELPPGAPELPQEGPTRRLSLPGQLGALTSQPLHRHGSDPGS
Sequence of Cytochrome P450 3A4 (P08684 whole entry): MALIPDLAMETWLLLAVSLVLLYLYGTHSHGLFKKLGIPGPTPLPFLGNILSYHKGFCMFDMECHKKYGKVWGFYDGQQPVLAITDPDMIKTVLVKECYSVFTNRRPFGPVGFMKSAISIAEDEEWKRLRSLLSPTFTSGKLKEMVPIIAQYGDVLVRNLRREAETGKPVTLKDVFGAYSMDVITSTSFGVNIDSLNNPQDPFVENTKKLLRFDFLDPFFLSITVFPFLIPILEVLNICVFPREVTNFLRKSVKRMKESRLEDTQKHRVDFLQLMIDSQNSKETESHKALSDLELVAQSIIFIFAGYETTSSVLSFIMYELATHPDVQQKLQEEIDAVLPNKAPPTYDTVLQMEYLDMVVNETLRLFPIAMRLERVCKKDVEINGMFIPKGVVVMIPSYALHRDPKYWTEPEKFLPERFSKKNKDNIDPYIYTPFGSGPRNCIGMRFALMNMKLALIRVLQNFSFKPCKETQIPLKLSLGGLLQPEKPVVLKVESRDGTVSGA
Sequence of Cytochrome P450 2D6 (P10635 whole entry): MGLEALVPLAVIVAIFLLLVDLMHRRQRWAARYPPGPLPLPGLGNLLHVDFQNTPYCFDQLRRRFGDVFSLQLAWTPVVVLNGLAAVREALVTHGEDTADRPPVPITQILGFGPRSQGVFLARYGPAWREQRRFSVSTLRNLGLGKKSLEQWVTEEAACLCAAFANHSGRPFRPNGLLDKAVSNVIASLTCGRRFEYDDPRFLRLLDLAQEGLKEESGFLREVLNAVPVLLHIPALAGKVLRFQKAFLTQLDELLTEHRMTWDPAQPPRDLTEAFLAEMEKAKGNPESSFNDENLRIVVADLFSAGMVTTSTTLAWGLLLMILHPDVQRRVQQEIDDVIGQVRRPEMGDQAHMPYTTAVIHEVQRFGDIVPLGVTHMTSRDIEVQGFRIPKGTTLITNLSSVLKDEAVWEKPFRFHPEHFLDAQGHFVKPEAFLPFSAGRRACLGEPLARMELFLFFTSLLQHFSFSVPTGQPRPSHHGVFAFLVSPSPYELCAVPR

N#Cc1cnc2ccc(-c3c(-c4ccc(F)c(Cl)c4)ncn3CCO)nn12
Activity [1]: Toxic
fraction unbound [2]: 0.1
Tmax [3]: 0.67 h
Vd [4]: 2.4 L/kg
bioavailability [5]: > 100%
half-life [6]: 1.53 h
IC50 (TGF-beta receptor type-1 [7]): 150 nM
clearance [8]: 6.4 mL/min/kg
Cmax [9]: 11.2 µM
IC50 (Cytochrome P450 2D6): > 20000 nM
Vd [10]: 4.5 L/kg
MRT [11]: 7.2 h
half-life [12]: 1.27 h
solubility [13]: 47 µg/mL (≈ 123 µM)
Cmax [14]: 16 µM
IC50 [15]: > 10000 nM
Activity [16]: Non-Toxic
IC50 (TGF-beta receptor type-1 [17]): 230 nM
IC50 (Cytochrome P450 3A4): > 20000 nM
Ki (TGF-beta receptor type-1 [18]): 0.8 nM
half-life [19]: 5 h
Papp [20]: 27.2 ×10⁻⁶ cm/s
Ki (TGF-beta receptor type-1 [21]): 1.4 nM
Activity (MC-38): Active
